≈ marks a conversion by molar mass, not a printed value.
How the values were obtained:
Hafnia alvei [1] = assay: Activity of Hafnia alvei beta-lactamase ACC-1 assessed as nmol of compound hydrolysis per ug of protein
Hafnia alvei [2] = assay: Activity of Hafnia alvei beta-lactamase ACC-1
Hafnia alvei [3] = assay: Ratio of Vmax to Km for Hafnia alvei beta-lactamase ACC-1
Escherichia coli [4] = assay: Antimicrobial activity against Escherichia coli MC4100 harboring pA-acc4 plasmid by agar dilution technique; type: functional
Escherichia coli [5] = assay: Antimicrobial activity against Escherichia coli MC4100 harboring pA-acc1 plasmid by agar dilution technique; type: functional
Escherichia coli [6] = assay: Antimicrobial activity against Escherichia coli MC4100 harboring pACYC184 plasmid by agar dilution technique; type: functional
Escherichia coli [7] = assay: Antimicrobial activity against Escherichia coli MC4100 harboring pB-acc4 plasmid by agar dilution technique; type: functional
Escherichia coli [8] = assay: Antimicrobial activity against Escherichia coli MC4100 harboring pB-acc1 plasmid by agar dilution technique; type: functional
Escherichia coli [9] = assay: Antimicrobial activity against Escherichia coli MC4100 harboring pBCSK plasmid by agar dilution technique; type: functional
Beta-lactamase ACC-4 = molecular target: T1, Beta-lactamase ACC-4 (Escherichia coli, UniProt A4ZYU9); assay: Inhibition of Escherichia coli beta-lactamase ACC4
T1 sequence (A4ZYU9 whole entry): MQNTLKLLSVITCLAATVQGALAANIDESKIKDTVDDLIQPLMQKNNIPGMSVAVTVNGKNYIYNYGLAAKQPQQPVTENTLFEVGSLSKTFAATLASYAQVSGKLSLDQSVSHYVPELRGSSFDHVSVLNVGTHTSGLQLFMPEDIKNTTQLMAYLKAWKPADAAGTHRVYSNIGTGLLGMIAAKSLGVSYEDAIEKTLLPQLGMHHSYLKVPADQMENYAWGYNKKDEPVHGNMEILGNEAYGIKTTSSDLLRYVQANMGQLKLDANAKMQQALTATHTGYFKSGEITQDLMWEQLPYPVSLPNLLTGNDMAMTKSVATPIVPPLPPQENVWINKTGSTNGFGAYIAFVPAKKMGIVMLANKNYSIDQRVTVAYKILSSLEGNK
Outline: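 ACC-4 from mid-log E. coli(pS18-d): sonicated, ultracentrifuged, Q-Sepharose flowthrough then S-Sepharose (0–0.6 M NaCl gradient, phosphate pH 6.8), >95% pure by SDS-PAGE.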

[10] = substrate: CC(=O)OCC1=C(C(=O)O)N2C(=O)[C@@H](NC(=O)Cc3cccs3)[C@H]2SC1; assay: (§1) Ratio of Kcat to Km for Escherichia coli beta-lactamase ACC4 by UV spectrophotometry
Outline: (§2)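 ACC-4 purified from E. coli carrying pS18-d, grown to mid-log in broth with 100 μg/ml ampicillin. Sonicated, then Q-Sepharose and S-Sepharose chromatography (NaCl 0 to 0.6 M, phosphate pH 6.8), >95% pure. Substrate hydrolysis at 30°C, pH 7.0, followed by UV spectrophotometry. kcat and Km are means of four independent measurements.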

[11] = substrate: CC(C)(O/N=C(\C(=O)N[C@@H]1C(=O)N2C(C(=O)[O-])=C(C[n+]3ccccc3)CS[C@H]12)c1csc(N)n1)C(=O)O; assay: as §1; outline: as §2
[12] = substrate: CC1(C)S[C@@H]2[C@H](NC(=O)Cc3ccccc3)C(=O)N2[C@H]1C(=O)O; assay: as §1; outline: as §2
[13] = substrate: CCN1CCN(C(=O)N[C@@H](C(=O)N[C@@H]2C(=O)N3[C@@H]2SC(C)(C)[C@@H]3C(=O)O)c2ccccc2)C(=O)C1=O; assay: as §1; outline: as §2
[14] = substrate: CO/N=C(\C(=O)N[C@@H]1C(=O)N2C(C(=O)O)=C(COC(C)=O)CS[C@H]12)c1csc(N)n1; assay: as §1; outline: as §2
[15] = substrate: CO/N=C(\C(=O)N[C@@H]1C(=O)N2C(C(=O)[O-])=C(C[N+]3(C)CCCC3)CS[C@H]12)c1csc(N)n1; assay: as §1; outline: as §2
[16] = substrate: CC(=O)OCC1=C(C(=O)O)N2C(=O)[C@@H](NC(=O)Cc3cccs3)[C@H]2SC1; assay: (§3) Activity of Escherichia coli beta-lactamase ACC4 by UV spectrophotometry; outline: as §2
[17] = substrate: CC(C)(O/N=C(\C(=O)N[C@@H]1C(=O)N2C(C(=O)[O-])=C(C[n+]3ccccc3)CS[C@H]12)c1csc(N)n1)C(=O)O; assay: as §3; outline: as §2
[18] = substrate: CC1(C)S[C@@H]2[C@H](NC(=O)Cc3ccccc3)C(=O)N2[C@H]1C(=O)O; assay: as §3; outline: as §2
[19] = substrate: CCN1CCN(C(=O)N[C@@H](C(=O)N[C@@H]2C(=O)N3[C@@H]2SC(C)(C)[C@@H]3C(=O)O)c2ccccc2)C(=O)C1=O; assay: as §3; outline: as §2
[20] = substrate: CO/N=C(\C(=O)N[C@@H]1C(=O)N2C(C(=O)O)=C(COC(C)=O)CS[C@H]12)c1csc(N)n1; assay: as §3; outline: as §2
[21] = substrate: CO/N=C(\C(=O)N[C@@H]1C(=O)N2C(C(=O)[O-])=C(C[N+]3(C)CCCC3)CS[C@H]12)c1csc(N)n1; assay: as §3; outline: as §2
[22] = substrate: CO[C@@]1(NC(=O)Cc2cccs2)C(=O)N2C(C(=O)O)=C(COC(N)=O)CS[C@@H]21; assay: as §3; outline: as §2

CC(C)(O/N=C(\C(=O)N[C@@H]1C(=O)N2C(C(=O)[O-])=C(C[n+]3ccccc3)CS[C@H]12)c1csc(N)n1)C(=O)O [CEFTAZIDIME]
Vmax (Hafnia alvei [1]): < 0.025 nmol/min/µg | Km (Hafnia alvei [2]): 17 µM | Vmax/Km (Hafnia alvei [3]): < 0.01 | MIC (Escherichia coli [4]): 256 µg/mL (≈ 468 µM) | MIC (Escherichia coli [5]): 32 µg/mL (≈ 58.5 µM) | MIC (Escherichia coli [6]): 0.25 µg/mL (≈ 0.457 µM) | MIC (Escherichia coli [7]): 512 µg/mL (≈ 937 µM) | MIC (Escherichia coli [8]): 128 µg/mL (≈ 234 µM) | MIC (Escherichia coli [9]): 0.25 µg/mL (≈ 0.457 µM)

C[C@H]1[C@H](NC(=O)/C(=N\OC(C)(C)C(=O)O)c2csc(N)n2)C(=O)N1S(=O)(=O)O [AZTREONAM]
IC50 (Beta-lactamase ACC-4): 32 nM | MIC (Escherichia coli [4]): 2 µg/mL (≈ 4.59 µM) | MIC (Escherichia coli [5]): 0.5 µg/mL (≈ 1.15 µM) | MIC (Escherichia coli [7]): 2 µg/mL (≈ 4.59 µM) | MIC (Escherichia coli [8]): 1 µg/mL (≈ 2.3 µM)

C[C@]1(/C=C\C#N)[C@H](C(=O)O)N2C(=O)C[C@H]2S1(=O)=O
IC50 (Beta-lactamase ACC-4): 10300 nM

CO/N=C(\C(=O)N[C@@H]1C(=O)N2C(C(=O)O)=C(COC(N)=O)CS[C@H]12)c1ccco1 [CEFUROXIME]
MIC (Escherichia coli [4]): > 512 µg/mL | MIC (Escherichia coli [5]): 128 µg/mL (≈ 302 µM) | MIC (Escherichia coli [6]): 1 µg/mL (≈ 2.36 µM) | MIC (Escherichia coli [7]): > 512 µg/mL | MIC (Escherichia coli [8]): 128 µg/mL (≈ 302 µM) | MIC (Escherichia coli [9]): 1 µg/mL (≈ 2.36 µM)

CO/N=C(\C(=O)N[C@@H]1C(=O)N2C(C(=O)[O-])=C(C[N+]3(C)CCCC3)CS[C@H]12)c1csc(N)n1
MIC (Escherichia coli [4]): 0.12 µg/mL (≈ 0.25 µM) | MIC (Escherichia coli [5]): 0.12 µg/mL (≈ 0.25 µM) | MIC (Escherichia coli [7]): 0.25 µg/mL (≈ 0.52 µM) | MIC (Escherichia coli [8]): 0.12 µg/mL (≈ 0.25 µM)

CO/N=C(\C(=O)N[C@@H]1C(=O)N2C(C(=O)O)=C(COC(C)=O)CS[C@H]12)c1csc(N)n1 [CEFOTAXIME]
Vmax (Hafnia alvei [1]): < 0.01 nmol/min/µg | MIC (Escherichia coli [4]): 32 µg/mL (≈ 70.3 µM) | MIC (Escherichia coli [5]): 8 µg/mL (≈ 17.6 µM) | MIC (Escherichia coli [6]): ≤ 0.06 µg/mL | MIC (Escherichia coli [7]): 64 µg/mL (≈ 141 µM) | MIC (Escherichia coli [8]): 16 µg/mL (≈ 35.1 µM) | MIC (Escherichia coli [9]): ≤ 0.06 µg/mL

CC1(C)S[C@@H]2[C@H](NC(=O)[C@H](N)c3ccc(O)cc3)C(=O)N2[C@H]1C(=O)O [AMOXICILLIN]
MIC (Escherichia coli [4]): > 512 µg/mL | MIC (Escherichia coli [5]): > 512 µg/mL | MIC (Escherichia coli [6]): 4 µg/mL (≈ 10.9 µM) | MIC (Escherichia coli [7]): > 512 µg/mL | MIC (Escherichia coli [8]): > 512 µg/mL | MIC (Escherichia coli [9]): 4 µg/mL (≈ 10.9 µM)

Cc1onc(-c2ccccc2Cl)c1C(=O)N[C@@H]1C(=O)N2[C@@H]1SC(C)(C)[C@@H]2C(=O)O [CLOXACILLIN]
IC50 (Beta-lactamase ACC-4): 26 nM

N[C@@H](C(=O)N[C@@H]1C(=O)N2C(C(=O)O)=C(Cl)CS[C@H]12)c1ccccc1 [CEFACLOR ANHYDROUS]
MIC (Escherichia coli [4]): > 512 µg/mL | MIC (Escherichia coli [5]): > 512 µg/mL | MIC (Escherichia coli [6]): 2 µg/mL (≈ 5.44 µM) | MIC (Escherichia coli [7]): > 512 µg/mL | MIC (Escherichia coli [8]): > 512 µg/mL | MIC (Escherichia coli [9]): 2 µg/mL (≈ 5.44 µM)

CC(=O)OCC1=C(C(=O)O)N2C(=O)[C@@H](NC(=O)Cc3cccs3)[C@H]2SC1 [CEPHALOTHIN]
MIC (Escherichia coli [4]): > 512 µg/mL | MIC (Escherichia coli [5]): > 512 µg/mL | MIC (Escherichia coli [6]): 2 µg/mL (≈ 5.04 µM) | MIC (Escherichia coli [7]): > 512 µg/mL | MIC (Escherichia coli [8]): > 512 µg/mL | MIC (Escherichia coli [9]): 2 µg/mL (≈ 5.04 µM)

CO[C@@]1(NC(=O)Cc2cccs2)C(=O)N2C(C(=O)O)=C(COC(N)=O)CS[C@@H]21 [CEFOXITIN]
Vmax (Hafnia alvei [1]): < 0.002 nmol/min/µg | MIC (Escherichia coli [4]): 4 µg/mL (≈ 9.36 µM) | MIC (Escherichia coli [5]): 4 µg/mL (≈ 9.36 µM) | MIC (Escherichia coli [6]): 2 µg/mL (≈ 4.68 µM) | MIC (Escherichia coli [7]): 4 µg/mL (≈ 9.36 µM) | MIC (Escherichia coli [8]): 4 µg/mL (≈ 9.36 µM) | MIC (Escherichia coli [9]): 2 µg/mL (≈ 4.68 µM)

CO/N=C(\C(=O)N[C@@H]1C(=O)N2C(C(=O)O)=C(CSc3nc(=O)c(O)nn3C)CS[C@H]12)c1csc(N)n1 [CEFTRIAXONE]
MIC (Escherichia coli [4]): 32 µg/mL (≈ 57.7 µM) | MIC (Escherichia coli [5]): 16 µg/mL (≈ 28.9 µM) | MIC (Escherichia coli [6]): 0.12 µg/mL (≈ 0.216 µM) | MIC (Escherichia coli [7]): 128 µg/mL (≈ 231 µM) | MIC (Escherichia coli [8]): 32 µg/mL (≈ 57.7 µM) | MIC (Escherichia coli [9]): 0.12 µg/mL (≈ 0.216 µM)

CCN1CCN(C(=O)N[C@@H](C(=O)N[C@@H]2C(=O)N3[C@@H]2SC(C)(C)[C@@H]3C(=O)O)c2ccccc2)C(=O)C1=O [PIPERACILLIN]
Vmax (Hafnia alvei [1]): 0.17 nmol/min/µg | Km (Hafnia alvei [2]): 1.4 µM | Vmax/Km (Hafnia alvei [3]): 0.12 | MIC (Escherichia coli [4]): 32 µg/mL (≈ 61.8 µM) | MIC (Escherichia coli [5]): 64 µg/mL (≈ 124 µM) | MIC (Escherichia coli [6]): 0.5 µg/mL (≈ 0.966 µM) | MIC (Escherichia coli [7]): 128 µg/mL (≈ 247 µM) | MIC (Escherichia coli [8]): 256 µg/mL (≈ 495 µM) | MIC (Escherichia coli [9]): 0.5 µg/mL (≈ 0.966 µM)

CO[C@@]1(NC(=O)C2SC(=C(C(N)=O)C(=O)O)S2)C(=O)N2C(C(=O)O)=C(CSc3nnnn3C)CS[C@@H]21 (stereo partly drawn) [CEFOTETAN]
MIC (Escherichia coli [4]): 1 µg/mL (≈ 1.74 µM) | MIC (Escherichia coli [5]): 1 µg/mL (≈ 1.74 µM) | MIC (Escherichia coli [6]): 0.5 µg/mL (≈ 0.869 µM) | MIC (Escherichia coli [7]): 1 µg/mL (≈ 1.74 µM) | MIC (Escherichia coli [8]): 1 µg/mL (≈ 1.74 µM) | MIC (Escherichia coli [9]): 0.5 µg/mL (≈ 0.869 µM)

B1: Beta-lactamase ACC-4 (Escherichia coli), A4ZYU9 (protein)
chain: MQNTLKLLSVITCLAATVQGALAANIDESKIKDTVDDLIQPLMQKNNIPGMSVAVTVNGKNYIYNYGLAAKQPQQPVTENTLFEVGSLSKTFAATLASYAQVSGKLSLDQSVSHYVPELRGSSFDHVSVLNVGTHTSGLQLFMPEDIKNTTQLMAYLKAWKPADAAGTHRVYSNIGTGLLGMIAAKSLGVSYEDAIEKTLLPQLGMHHSYLKVPADQMENYAWGYNKKDEPVHGNMEILGNEAYGIKTTSSDLLRYVQANMGQLKLDANAKMQQALTATHTGYFKSGEITQDLMWEQLPYPVSLPNLLTGNDMAMTKSVATPIVPPLPPQENVWINKTGSTNGFGAYIAFVPAKKMGIVMLANKNYSIDQRVTVAYKILSSLEGNK
kcat/Km [10]: 3.2e+06 M⁻¹ s⁻¹ | kcat/Km [11]: 100000 M⁻¹ s⁻¹ | kcat/Km [12]: 160000 M⁻¹ s⁻¹ | kcat/Km [13]: 120000 M⁻¹ s⁻¹ | kcat/Km [14]: 290000 M⁻¹ s⁻¹ | kcat/Km [15]: 2000 M⁻¹ s⁻¹ | Km [16]: 30 µM | kcat [16]: 96 s⁻¹ | Km [17]: 15 µM | kcat [17]: 1.5 s⁻¹ | Km [18]: 3.8 µM | kcat [18]: 0.59 s⁻¹ | Km [19]: 1.1 µM | kcat [19]: 0.13 s⁻¹ | Km [20]: 9.4 µM | kcat [20]: 2.7 s⁻¹ | Km [21]: 73 µM | kcat [21]: 0.14 s⁻¹ | kcat [22]: < 0.01 s⁻¹
